Diaph inh CS: diaphorase inhibitors and chemical oxidizers, primary screen, counter-screen for diaphorase-coupled primary assays, biochemical, uHTS, resorufin fluorescence; diaphorase resazurin-to-resorufin fluorescence, NADH, 16 min; bacterial (C. kluyveri) enzyme, not human; inhibition, % at 20 µM; 0.69% of 190,000 active;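 active means primary screen inhibition at 20 µM above a set limit, cut at about 50% in these data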;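 further: plate controls were DMSO with full reaction for no effect and wells lacking NADH for full effect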
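Assay system: diaphorase enzyme from Clostridium kluyveri; Input: enzyme working solution with 0.14 U/mL diaphorase; Timing: 16 min at room temperature; Technique: resorufin fluorescence, excitation 544 nm, emission 590 nm; Benchmarks: positive control minus NADH, DMSO neutral control.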
G6PDH CS: L. mesenteroides G6PDH inhibitors, counter-screen for G6PDH-coupled screening assays, biochemical, Leuconostoc mesenteroides enzyme. AID 1020, 2008. 0.12% of 200,000 active. inhibition, % at 5 µM. glucose-6-phosphate dehydrogenase [Leuconostoc mesenteroides]. Purified L. mesenteroides G6PDH, diaphorase/resazurin coupled fluorescence, 45 min; in the data active means inhibition above about 50%
HKDC1 inhibitor: HKDC1 hexokinase inhibitors, primary screen, biochemical, fluorescence, uHTS. inhibition, % at 20 µM. recombinant HKDC1, G6PDH/diaphorase resazurin coupled fluorescence. 0.16% of 340,000 active. Q2TB90;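 active means inhibition above about 35% when tested at 20 µM, limit read from the data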;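 further: plate controls were DMSO wells with enzyme for no effect and DMSO wells lacking enzyme for full effect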
Target sequence (Q2TB90 whole entry, looked up): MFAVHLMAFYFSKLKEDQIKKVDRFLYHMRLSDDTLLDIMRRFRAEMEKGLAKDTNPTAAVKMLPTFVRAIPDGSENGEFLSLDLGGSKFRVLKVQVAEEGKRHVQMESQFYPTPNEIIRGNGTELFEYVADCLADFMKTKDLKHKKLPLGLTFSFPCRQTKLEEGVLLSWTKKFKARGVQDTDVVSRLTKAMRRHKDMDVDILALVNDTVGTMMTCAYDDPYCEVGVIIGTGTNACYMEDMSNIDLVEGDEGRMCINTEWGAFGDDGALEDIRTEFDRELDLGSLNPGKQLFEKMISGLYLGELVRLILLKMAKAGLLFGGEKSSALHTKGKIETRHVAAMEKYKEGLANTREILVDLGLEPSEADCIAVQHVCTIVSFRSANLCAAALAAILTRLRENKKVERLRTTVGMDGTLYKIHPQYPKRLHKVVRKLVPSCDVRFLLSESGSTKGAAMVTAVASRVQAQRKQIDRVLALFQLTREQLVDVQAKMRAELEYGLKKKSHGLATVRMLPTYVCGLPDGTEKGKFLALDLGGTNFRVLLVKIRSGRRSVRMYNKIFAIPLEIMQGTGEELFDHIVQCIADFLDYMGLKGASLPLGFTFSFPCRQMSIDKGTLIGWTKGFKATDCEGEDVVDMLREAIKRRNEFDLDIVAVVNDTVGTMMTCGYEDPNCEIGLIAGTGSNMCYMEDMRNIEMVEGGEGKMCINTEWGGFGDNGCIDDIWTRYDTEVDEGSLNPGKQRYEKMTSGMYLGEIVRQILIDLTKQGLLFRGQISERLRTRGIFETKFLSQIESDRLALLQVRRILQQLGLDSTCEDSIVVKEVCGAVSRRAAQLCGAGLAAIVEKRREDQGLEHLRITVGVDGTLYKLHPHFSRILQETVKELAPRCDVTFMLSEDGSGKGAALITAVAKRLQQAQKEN
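Assay system: recombinant HKDC1 hexokinase; detection: coupled resazurin fluorescence, excitation 525 nm, emission 613 nm; benchmarks: DMSO-plus-enzyme-mix negative control, buffer-substituted positive control; compound dosing: single 20 µM dose; schedule: 90 min at room temperature in dark; also added: glucose plus 1 mM ATP as hexokinase substrates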
PfGluPho inh: PfG6PD enzyme inhibitors, primary screen, biochemical, fluorescence intensity, uHTS; glucose-6-phosphate dehydrogenase-6-phosphogluconolactonase (Plasmodium falciparum 3D7); PfGluPho enzyme, NADPH resazurin-diaphorase fluorescence; inhibition, % at 20 µM; 0.78% of 350,000 active; AID 504690, 2011;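 active means inhibition reaching at least a set limit at 20 µM in the primary screen, cut at about 59% in these data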;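 further: 0% = DMSO wells with substrate and 100% = DMSO wells lacking glucose-6-phosphate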
HKDC1 act conf2: HKDC1 hexokinase activators, confirmation, biochemical, single concentration; shares compounds with HKDC1 inhibitor; recombinant HKDC1, G6PDH/diaphorase resazurin fluorescence; stronger effect = lower value; inhibition, % at 20 µM; 14% of 740 active;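 active means inhibition at or below a set negative limit, negative inhibition meaning the enzyme was activated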
An asterisk follows results filed as active; x = no result given. Compounds with a hit are over-represented: about 1.3% of the library has one in this group of screens.

SMILES | Diaph inh CS | G6PDH CS | HKDC1 inhibitor | PfGluPho inh | HKDC1 act conf2
CCC(=O)OC1(C)C(=O)C2=COC(c3ccc(OC)cc3)=CC2=C(Br)C1=O (configuration not stated) | x | x | 45* | 26 | 30
Cc1csc(N=Cc2ccc([N+](=O)[O-])o2)n1 | x | x | x | 32 | x
O=C(O)c1ccc(SCc2ccccc2)nc1 | x | x | -1 | -21 | x
Cc1ccc(N2NC(=O)/C(=C/c3ccc(-c4ccc(Cl)c(C(=O)O)c4)o3)C2=O)cc1C | 23 | 13 | 6 | -12 | x
O=C(NCc1ccccc1)c1ccc(NC(=O)C2CCC2)cc1 | x | x | -7 | 4 | x
N#CC1c2ccccc2C=CN1C(=O)N(c1ccccc1)c1ccccc1 (configuration not stated) | x | x | 1 | 15 | x
O=S(=O)(CCSc1nc2ccccc2s1)c1nc2ccccc2s1 | 13 | 0 | 39* | 27 | 0
COC(=O)c1c(NC(C)=O)sc(Cc2ccccc2)c1C | 10 | 3 | -77 | 28 | -38*
Cc1cccc(OC(C)C(=O)Nc2nc(-c3ccncc3)cs2)c1 (configuration not stated) | x | x | -2 | 26 | x
O=C(CN1CCN(C(=O)c2ccccc2)CC1)Nc1cccc(S(=O)(=O)N2CCCC2)c1 | x | x | 5 | 3 | x
Nc1nc(N2CCN(c3ccccn3)CC2)nc2ccccc12 | x | x | -58 | -51 | -44*
COc1ccc(N=C2NN=C(c3ccc4c(c3)OCCO4)CS2)cc1 | 12 | 5 | -84 | 33 | -33*
O=C1NC(=O)C(Cc2ccccc2)(c2ccccc2)N1 (configuration not stated) | x | x | -5 | 4 | x
C[C@@H]1CN([C@@H](C)CO)C(=O)c2cc(NC(=O)C3CC3)ccc2O[C@@H]1CN(C)C(=O)NC1CCCCC1 | x | x | 0 | -11 | x
Cc1[nH]nc2c(=S)[nH]c(=O)[nH]c12 | x | x | x | 14 | x
COc1cc(/C=C2\SC(=O)N(c3cccc(Cl)c3)C2=O)cc([N+](=O)[O-])c1O | 64* | 2 | 51* | -17 | -13
CSc1nc(NCc2ccco2)c2sc3nc(C(C)C)c4c(c3c2n1)CC(C)(C)OC4 | 86* | 5 | -6 | 0 | x
Cc1cc(SCC(=O)c2cccc([N+](=O)[O-])c2)nc(=O)[nH]1 | x | x | -54 | 40 | 6
Cc1cc(C)n2cc(CSc3nnc(-c4ccccc4)c(-c4ccccc4)n3)nc2n1 | x | x | 38* | 29 | 38
CC(NNC(=S)N1CCN(c2ccccn2)CC1)c1nccc2ccccc12 (configuration not stated) | x | x | -42 | -3 | -75*
COc1cc2c(cc1NC(=O)CSc1ccc(C)cc1)oc1ccccc12 | 31 | 1 | 9 | 20 | x
COc1ccc(C(=O)C2CCCN(C(=O)c3ccccc3C(C)=O)C2)cc1F (configuration not stated) | -14 | 10 | 12 | -1 | x
O=C1C=C(N2CCOCC2)c2cccc3cccc1c23 | x | x | x | 20 | x
CC1CC1C(=O)OCC(=O)Nc1ccc(Cl)cn1 (configuration not stated) | x | x | 3 | -5 | x
Cc1ccc([N+](=O)[O-])cc1NC(=S)NCCc1ccccc1 | x | x | -4 | -14 | x
SMILES | Diaph inh CS | G6PDH CS | HKDC1 inhibitor | PfGluPho inh | HKDC1 act conf2
COc1cccc(NC(=O)COC(=O)CCC(=O)c2cccs2)c1 | x | x | -2 | 9 | x
Oc1c(C(c2cccs2)N2CCN(c3ccccc3)CC2)ccc2cccnc12 (configuration not stated) | 38 | 10 | x | x | x
O=C(Nc1ccc(F)cc1)C(=O)c1c(O)[nH]c2ccc([N+](=O)[O-])cc12 | x | x | 42* | 16 | -4
CCN(CC)CC1CN(N=Cc2ccc([N+](=O)[O-])o2)C(=O)O1 (configuration not stated) | x | x | -5 | 20 | x
COc1cccc2c(SCC(=O)N/N=C/c3ccccc3)cc(C)nc12 | 12 | -22 | -5 | 2 | x
CCCc1nc2c(c(=O)c3ccccc3n2C)c(=O)n1-c1ccc(F)cc1 | 78* | 1 | 51* | 48 | 58
COc1cc(C2c3c([nH]c(=O)[nH]c3=O)Nc3ccc4ccccc4c32)cc(OC)c1OC (configuration not stated) | 53* | 7 | 37* | -4 | 44
[S-]c1nnc(-c2ccc(Br)cc2)n1-c1ccccc1.[Zn+2] | x | x | 49* | 16 | 26
COc1ccc(OC(=O)N2C/C(=C/c3ccccc3)C(=O)/C(=C\c3ccccc3)C2)cc1 | x | x | 36* | 14 | 2
N#CCSc1ccc2nc(-c3ccccc3)cn2n1 | x | x | 0 | 54 | x
COc1cc2c(cc1OC)-c1cc(NCc3ccccn3)nc(=O)n1CC2 | 9 | -3 | 59* | 17 | 54
O=C(NCCOc1ccc(Cl)cc1)C(=O)NCC1CCCO1 (configuration not stated) | 51* | 10 | -10 | 3 | x
COc1ccc2c(c1)/C(=C\c1cccc(/C=C3/C(=O)Nc4ccc(OC)cc43)n1)C(=O)N2 | x | x | 37* | 22 | 24
C#CCOCCOCCOCCNc1nc(N2CCN(C(=O)CCCCCCCCCCNC(=O)[C@H](CCCCN)n3cc(CCCC(=O)O)nn3)CC2)nc(N2CCN(C(=O)CCCCCCCCCCNC(=O)[C@@H]([C@H](C)O)n3cc(C)nn3)CC2)n1 | x | x | 0 | 9 | x
Cc1cc(C(=O)COC(=O)c2cc(O)c3ccccc3c2O)c(C)n1CC1CCCO1 (configuration not stated) | 37 | 34 | 47* | 78* | 15
O=C1C(N2CCOCC2)=C(n2nnc3ccccc32)C(=O)c2ccccc21 | 25 | 61* | 43* | 56 | 55
O=c1[nH]c2cc3c(cc2cc1CN(Cc1cccnc1)Cc1nnnn1Cc1ccco1)OCCO3 | 24 | 8 | 5 | 27 | x
NC(=O)c1ccsc1NC(=O)COC(=O)c1ccccn1 | x | x | -1 | 10 | x
CCN(CCO)c1ncnc2c1sc1nc(C(C)C)c3c(c12)CC(C)(C)OC3 | 63* | 7 | 16 | 49 | x
Brc1cccc(C=Nc2cccc3ncccc23)c1 | x | x | 14 | 10 | x
COc1ccc(C2=NOC(C)(c3nnc(-c4ccccc4)o3)C2)cc1 (configuration not stated) | x | x | -4 | -12 | x
Cc1ccccc1N=C1NN=C(c2ccccc2F)CS1 | 11 | -12 | -47 | 8 | -40*
CCn1c(=O)c(=O)[nH]c2cc(C(=O)NCc3ccc(F)cc3)ccc21 | x | x | -2 | 18 | x
Cc1cc2nc3c(=O)n(C4CCCCC4)c(=O)[nH]c3nc2cc1N | 60* | 30 | 11 | 47 | x
Cc1ccc(Sc2ccc(/C=C3/C(=O)NN(c4ccccc4)C3=O)o2)cc1 | x | x | 35* | -18 | 20
CCc1ccc(NC(=O)C(=O)c2ccccc2NC(C)=O)cc1 | x | x | -4 | -6 | x
